Sampled rows, rich in hits. Any-hit rate of the full collection: about 1.6%.
NCF1 inh = blocks human p47phox regulatory protein of NADPH oxidases | p47phox/p22phox peptide binding, fluorescence polarization, 2 h | inhibition, % at 24.7 µM | hit rate 0.53% among 220,000 | AID 1274;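 active means inhibition above about 30%, limit read from the data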;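 further: 0% = p47phox with labelled peptide and 100% = labelled peptide alone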
HSV augment = increases HSV replication in cells | HSV replication augmentation in cells, fold increase | maximum fold increase | hit rate 0.005% among 220,000; in the data active means maximum fold increase above about 1.5; tested in PC3 cells
PKD1 kinase inh = inhibitors of human PKD1 kinase. Q15139. PKD1 kinase fluorescence polarization assay. inhibition, % (no concentration beside the values). hit rate 0.056% among 200,000; in the data active means inhibition above about 50%
ABCG2 block = blocks JC-1 efflux by human ABCG2 transporter | IgMXP3 cells, flow cytometry | hit rate 0.1% among 190,000 | inhibition, % at 6.6 µM | Q9UNQ0;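 active means inhibition above 80%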;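 further: 0% = DMSO and 100% = nicardipine control wells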
Target sequence (Q9UNQ0 whole entry, looked up): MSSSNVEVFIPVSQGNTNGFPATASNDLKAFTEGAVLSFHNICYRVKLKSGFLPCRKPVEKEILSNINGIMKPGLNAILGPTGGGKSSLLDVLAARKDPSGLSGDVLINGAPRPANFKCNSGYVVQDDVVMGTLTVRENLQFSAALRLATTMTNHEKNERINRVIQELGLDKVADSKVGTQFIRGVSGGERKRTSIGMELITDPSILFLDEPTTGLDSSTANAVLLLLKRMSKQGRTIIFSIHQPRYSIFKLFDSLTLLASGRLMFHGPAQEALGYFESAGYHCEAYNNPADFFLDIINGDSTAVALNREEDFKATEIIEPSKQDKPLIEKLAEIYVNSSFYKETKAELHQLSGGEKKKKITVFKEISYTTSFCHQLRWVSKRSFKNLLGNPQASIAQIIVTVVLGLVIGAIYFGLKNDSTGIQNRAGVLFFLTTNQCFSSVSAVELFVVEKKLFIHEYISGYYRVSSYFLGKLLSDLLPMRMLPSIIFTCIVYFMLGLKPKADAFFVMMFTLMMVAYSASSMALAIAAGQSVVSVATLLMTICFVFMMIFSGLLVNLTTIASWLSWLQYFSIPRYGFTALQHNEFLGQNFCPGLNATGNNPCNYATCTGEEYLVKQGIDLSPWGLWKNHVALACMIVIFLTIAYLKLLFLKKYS
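Measure – % inhibition of efflux relative to nicardipine and DMSO · Test system – ABCG2 IgMXP3 and barcoded ABCB1 CCRF-Adr cell mix · Control set – nicardipine as high control, DMSO as low control · Compound – one concentration, 6.6 µM final · Signal – flow cytometry of retained JC-1 fluorescence · Timing – 10 min exposure at 25 °C with rotation, no wash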
ABCB1 block = blocks JC-1 efflux by human ABCB1 transporter. hit rate 0.067% among 190,000. CCRF-Adr cells, flow cytometry. P08183. AID 1326. inhibition, % at 6.6 µM; in the data active means inhibition above about 40%;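 further: 0% = vehicle and 100% = reference inhibitor; higher value means more JC-1 retained so stronger ABCB1 efflux block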
PHOSPHO1 inh = blocks human PHOSPHO1 phosphatase activity; Q8TCT1; inhibition, % at 13.3 µM; recombinant PHOSPHO1, absorbance phosphatase assay; hit rate 1.1% among 290,000; in the data active means inhibition above about 60%
* marks the source's active call; other numbers are inactive results; i = inactive; x = not tested or not shown.

SMILES | NCF1 inh | HSV augment | PKD1 kinase inh | ABCG2 block | ABCB1 block | PHOSPHO1 inh
COc1ccccc1NC(=O)CC(=O)CSc1nnc(-c2ccc(C)cc2)n1C | -13 | i | 3 | 0 | 0 | 88*
CCC(CC)C(=O)c1c[nH]c(C(=O)NCCCN2CCOCC2)c1 | -4 | x | -10 | 2 | 0 | 66*
Cc1nn(CCc2n[nH]c(=S)n2C2CCCCC2)c(C)c1Br | -14 | i | -10 | 1 | 0 | -8
O=C(Nc1ccc(Cl)c(Cl)c1)OCCNC(=O)c1cccc(Cl)c1 | 1 | i | 2 | 3 | 0 | 2
O=S(=O)(NCCc1cn2ccccc2n1)c1ccc2c(c1)CCCC2 | -4 | i | -8 | 6 | 1 | 1
CCN1/C(=C\C=C2\C(=O)N(c3ccccc3)C(=S)N2C)Sc2ccccc21 | 23 | i | -3 | -3 | 0 | -27
O=C(COc1ccccc1)Nc1nnc(-c2ccc3c(c2)CCCC3)o1 | 168* | i | 1 | 4 | 0 | -2
Cc1cc(NC(=O)C(=O)c2cn(C)c3ccccc23)no1 | -6 | i | 0 | 29 | 0 | -5
CN(C)S(=O)(=O)c1ccc(NC(=O)COC(=O)C2COc3ccccc3O2)cc1 (stereo not drawn) | -11 | i | 9 | 6 | 0 | 25
CCCN1CCN(CCCNC(=O)C2CCN(c3nnc(-n4c(C)ccc4C)s3)CC2)CC1 | x | x | x | x | x | 65*
Cc1cc(=O)n2c3ccccc3n(C)c2n1 | x | x | x | x | x | 24
O=C(CCc1c[nH]c2ccccc12)NCc1ccc2c(c1)OCO2 | -8 | i | -3 | 2 | 0 | 61*
Cc1cc(NN)nc(Cc2ccccc2)n1 | x | x | x | x | x | -7
COc1cccc2c1C(CO)N1C(C#N)C3CC(C(=O)O)C(C1C2)N3C (stereo not drawn) | -10 | i | x | x | x | 36
CCSc1nc2sc3c(c2c(=O)[nH]1)CCCC3 | -58 | i | 2 | 0 | 0 | 2
CC[n+]1c(/C=C2/C=C(C)CC(C)(C)C2)sc2ccc(OC)cc21 | -117 | i | 2 | 2 | 0 | 56
C#CCSc1nccc(-c2nn(-c3ccc(C)cc3)ccc2=O)n1 | -23 | i | -4 | 11 | 1 | 81*
Cc1sc2nc(N)sc2c1C | 1 | i | -4 | -4 | -3 | 90*
Cn1ncc(C(N)=O)c1NC(=S)NC(=O)c1ccc(Br)o1 | -2 | i | -3 | 1 | -1 | 80*
FC(F)(F)c1ccccc1Nc1nccs1 | 0 | i | -28 | 1 | 0 | 95*
CCCCn1c(SCC(=O)c2cc(OC)ccc2OC)nc2cc(S(N)(=O)=O)ccc21 | -60 | i | 6 | 0 | 0 | 65*
Fc1ccc(-c2nnc3sc(C4COc5ccccc5O4)nn23)cc1 (stereo not drawn) | -3 | i | -3 | 2 | 0 | 43
O=C(Nc1ccc(C(=O)N2CCCC2)cc1)c1ccc(F)cc1Cl | x | x | x | x | x | 53
COc1ccccc1CNC(=O)Cn1cccc1C(=O)c1ccccc1C | x | x | x | x | x | 75*
CCc1n[nH]c(=S)n1/N=C/c1ccc(NC(C)=O)cc1 | -6 | i | 1 | 16 | 0 | -3
SMILES | NCF1 inh | HSV augment | PKD1 kinase inh | ABCG2 block | ABCB1 block | PHOSPHO1 inh
Nc1c(C(=O)c2ccccc2)sc2nsc(SCCN3CCOCC3)c12 | 5 | i | x | x | x | 61*
COc1ccc(OCc2nnc(SC(C)C(=O)Nc3nccs3)n2-c2ccccc2)cc1 (stereo not drawn) | 36* | i | -9 | 3 | 3 | -34
C#CCOCCOCCOCCNc1nc(N2CCN(C(=O)[C@H](CCCCN)n3cc(C(N)COC(=O)C(F)(F)F)nn3)CC2)nc(N2CCN(C(=O)[C@H](CCCCN)n3cc(C(N)CC(C)C)nn3)CC2)n1 (stereo partly drawn) | 34* | x | x | x | x | 18
O=c1c2ccccc2sn1-c1ccccc1 | 60* | i | 3 | 0 | 0 | -48
COc1ccc(N/N=C(/N=Nc2nc(C)cc(=O)[nH]2)c2ccccc2)cc1 | 6 | i | 0 | 7 | 3 | 51
Cc1cc(OCC(=O)Nc2nnc(C3CC3)s2)ccc1[N+](=O)[O-] | 0 | i | 1 | 8 | -1 | -2
O=C(NCc1cnn(-c2ccc(F)cc2)c1)C1CCC(=O)N(C2CC2)C1 (stereo not drawn) | x | x | x | x | x | 61*
CCOC(=O)C(=O)N1CCC(C(=O)OCC)CC1 | -6 | i | x | x | x | 12
CCCOc1ccc(CNC(=S)N/N=C/c2ccc([N+](=O)[O-])cc2)cc1 | 5 | i | 0 | 4 | 0 | 80*
NC(=O)c1cc(N)ccc1N1CCCCC1 | -4 | i | -1 | 13 | 1 | 6
C[C@H](NC(=O)[C@H](Cc1ccccc1)n1c(=O)[nH]c2ccccc2c1=O)C(=O)N1CCC(C(=O)O)CC1 | x | x | x | x | x | 23
O=C(c1ccco1)[C@@H]1[C@@H]2C(=O)N(c3ccc(F)cc3)C(=O)[C@@H]2C2c3ccccc3C=CN21 (stereo partly drawn) | -15 | i | -5 | 29 | 2 | 55
O=C(NCc1cccnc1)[C@@H]1CC=C[C@@H]2CCN(Cc3ccccc3)C(=O)[C@@H]21 | x | i | x | x | x | x
O=C(Nc1ccc([N+](=O)[O-])cc1)Nc1ccc(OC(F)F)c(Cl)c1 | -45 | i | -9 | 86* | 27 | 0
Cc1ccc(NCC(=O)N/N=C/c2cccc(Oc3ccccc3)c2)cc1 | -20 | i | -4 | 3 | 0 | 3
S=c1[nH]nc(-c2ccncc2)n1CC1CCCO1 (stereo not drawn) | -22 | i | -18 | 1 | 0 | 30
Cc1c(CN2CCC(n3nccc3NC(=O)C3CCOC3)CC2)[nH]c2ccccc12 (stereo not drawn) | x | x | x | x | x | 66*
CCCC(=O)N1c2ccccc2C(=C2SC(C(=O)OC)=C(C(=O)OC)S2)C(=S)C1(C)C | -2 | i | -9 | 3 | 0 | -21
Cc1cc(-c2csc(N)n2)c(C)n1CCc1ccccc1 | -9 | i | -10 | 3 | 1 | -4
O=C(O)c1ccccc1-c1ccc(/C=c2\sc3nc4cc(Br)cnc4n3c2=O)o1 | -13 | x | -4 | -2 | 0 | 62*
Cc1cc(=O)oc2c(C)c(OC(C)C(=O)N3CC[C@@]4(O)CCCC[C@H]4C3)ccc12 (stereo partly drawn) | x | x | x | x | x | 34
Cc1cccc(NC(=O)C2CCCN(S(=O)(=O)c3cccs3)C2)c1C (stereo not drawn) | x | x | x | x | x | 47
CCn1c(=O)c(=O)[nH]c2c(=O)oc3ccc(S(=O)(=O)Nc4ccccc4)cc3c21 | x | x | x | x | x | 43
Cc1cccc2cc(-c3ccccc3)c(-c3ccccc3)c[n+]12 | 49* | i | -4 | -3 | 0 | -3
CCNC(=S)NNC(=O)Nc1ccccc1 | -2 | i | -2 | 2 | 1 | 79*
Cc1ccc2[nH]c(O)c(N=NC(N)=S)c2c1 | -3 | i | x | x | x | 8
O=C(CN1CCOCC1)NCc1ccccc1 | 43* | x | -4 | 1 | 0 | 7
S=c1[nH]nc(CSc2nc3ccccc3s2)n1C1CCCCC1 | -11 | i | -7 | -3 | -1 | 96*

From PubChem
